Compound activity from PubChem.
NPY Y2 blocker – blocks the human neuropeptide Y Y2 receptor | P49146 | NPY-Y2 expressing cells, antagonist mode | inhibition, % at 2.7 µM | actives 0.99% (n = 140,000) | AID 793; in the data active = inhibition above about 17%;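 also: 0% = vehicle with agonist challenge and 100% = reference antagonist with challenge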
NPY-Y1 antag – blocks the human neuropeptide Y Y1 receptor; P25929; HEK293-CNG Y1 cells, membrane potential fluorescence; NPY at EC95, then isoproterenol; AID 1040; actives 1% (n = 200,000); inhibition, % at 3.6 µM;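 active = inhibition above the campaign mean inhibition of all tested compounds plus 3 SD, cut at about 20% in these data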;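 also: 0% = DMSO wells given NPY plus isoproterenol and 100% = isoproterenol alone without NPY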
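Test system: HEK293 cells co-expressing NPY Y1 receptor and cyclic-nucleotide gated channel; Also added: NPY (25 nM), isoproterenol (1 µM), Ro 20-1724 (25 µM); Compound dosing: one concentration, 3.6 µM, in 0.4% DMSO; Timing: dye 3 h, compound 60 min room temperature, stimulation 45 min; Technique: Membrane-potential fluorescent dye readout.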
EP2 antag – inhibitors of human EP2 prostaglandin E2 receptor; AID 1422; inhibition, % at 25 µM; C6 glioma cells expressing human EP2, cAMP TR-FRET; cells stimulated with saturating PGE2; actives 0.52% (n = 260,000);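 active = percent inhibition above 40 after rounding to a whole number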;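 also: rat C6 glioma host cells with rolipram phosphodiesterase inhibitor present; the protocol text gives 20 µM as final concentration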
Target sequence (P43116 whole entry, looked up): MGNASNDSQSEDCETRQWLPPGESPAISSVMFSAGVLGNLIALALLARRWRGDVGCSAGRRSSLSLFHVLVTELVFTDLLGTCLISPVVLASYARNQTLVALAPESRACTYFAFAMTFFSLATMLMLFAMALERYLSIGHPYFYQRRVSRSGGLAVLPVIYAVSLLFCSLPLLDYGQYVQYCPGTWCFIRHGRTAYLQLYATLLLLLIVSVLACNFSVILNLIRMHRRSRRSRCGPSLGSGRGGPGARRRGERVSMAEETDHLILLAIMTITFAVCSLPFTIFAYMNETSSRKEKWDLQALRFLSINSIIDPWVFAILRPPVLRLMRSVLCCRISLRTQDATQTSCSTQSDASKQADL
EP2 modulator – modulators of human EP2 prostaglandin E2 receptor; P43116; EP2-expressing cells, cAMP HTRF FRET, PGE2 co-stimulation; induction, % at 25 µM; actives 0.83% (n = 260,000); AID 940;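 active = compounds whose cAMP rise, as percent of the full-agonist control response, exceeds 60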;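 also: rat C6 glioma line stably carrying human EP2 under a CMV promoter; the protocol text gives 20 µM as final concentration; 100% = response of wells given 1 µM PGE2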
NPY2 pot ag – potentiates or activates human NPY-Y2 receptor; cells expressing NPY-Y2, potentiator/agonist read-out; activation, % at 3.6 µM; actives 0.45% (n = 220,000); P49146; in the data active = activation above about 27%;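 also: cells stimulated with NPY near EC25 plus isoproterenol at EC100; 0% = vehicle plus submaximal agonist and 100% = vehicle plus saturating agonist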
NPY1 pot ag – human NPY-Y1 potentiation or agonism, primary screen. activation, % at 3.6 µM. AID 1304. actives 0.37% (n = 220,000). NPY-Y1 expressing cells, potentiator/agonist activation; in the data active = activation above about 33%, passing the limit was not always enough;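 also: cells stimulated with NPY at EC10 then isoproterenol at EC100; 0% = low agonist plus stimulus and 100% = saturating agonist plus stimulus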
NPY-Y2 pot conf – confirmation of human NPY-Y2 receptor potentiators or agonists; shares compounds with NPY2 pot ag; cell-based NPY-Y2 potentiator/agonist assay; activation, % at 3.6 µM; actives 20% (n = 450); in the data active = activation above about 33%
NPY-Y1 counter – potentiates or activates NPY-Y1, counter-screen for NPY-Y2 hits. shares compounds with NPY2 pot ag. Y1 HEK293-CNG cells, membrane potential fluorescence. activation, % at 3.6 µM. actives 20% (n = 450); in the data active = activation above about 45%;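 also: cells stimulated with submaximal NPY then isoproterenol with phosphodiesterase inhibitor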
NPY-Y1 agonist 2 – counter-screen for NPY-Y2 potentiators: agonists of human NPY-Y1 | shares compounds with NPY2 pot ag | HEK293 Y1-CNGC, membrane potential fluorescence, agonism | activation, % at 3.6 µM | actives 37% (n = 450);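 active = activation above the mean of DMSO-only control wells plus 3 SD, cut at about 18% in these data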;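 also: cells stimulated with 1 µM isoproterenol plus the PDE inhibitor Ro 20-1724; 0% = isoproterenol with DMSO and no NPY and 100% = 40 nM NPY; Y1 agonists lower the membrane potential dye signal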
CNGC inhibitor – blocks CNG channel activity, counter-screen for NPY-Y2 potentiators | shares compounds with NPY2 pot ag | HEK293-CNG parental, isoproterenol cAMP, membrane potential fluorescence | inhibition, % at 3.6 µM | actives 32% (n = 450);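 active = inhibition above the control-well mean plus 3 SD of those wells, cut at about 22% in these data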;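 also: 0% = DMSO with isoproterenol and 100% = DMSO without isoproterenol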
Y2 agonist ctr – NPY-Y2 agonism, counter-screen for Y2 potentiators; AID 1710; activation, % at 3.6 µM; shares compounds with NPY2 pot ag; actives 56% (n = 450); HEK293 Y2/CNGC cells, membrane potential fluorescence, agonist mode;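 active = activation above the mean of solvent-only control wells plus 3 SD, cut at about 10% in these data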;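 also: cells stimulated by isoproterenol with no NPY added so direct agonism is tested; 0% = DMSO with isoproterenol alone and 100% = NPY at EC100 plus isoproterenol; agonism lowers probe fluorescence through less cAMP and CNG channel opening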
Starred values were filed as active, the others as inactive; / = no result given. Most compounds without a hit are left out; they make up all but 2.8% or so of the library.

SMILES	NPY Y2 blocker	NPY-Y1 antag	EP2 antag	EP2 modulator	NPY2 pot ag	NPY1 pot ag	NPY-Y2 pot conf	NPY-Y1 counter	NPY-Y1 agonist 2	CNGC inhibitor	Y2 agonist ctr
O=C(N/N=C/c1ccc(Cl)c([N+](=O)[O-])c1)c1cc(-c2ccc3c4c(cccc24)CC3)n[nH]1	/	/	6	24	45*	36	15	25	18*	12	23*
CCc1ccc(/C(C)=N\Nc2ccc([N+](=O)[O-])cc2)cc1	-4	-6	9	7	39*	37	20	27	24*	30*	30*
Nc1sc(-c2ccccc2)cc1-c1n[nH]c(=S)n1C1CCCCC1	/	/	6	9	102*	1	19	19	10	17	25*
COC(=O)c1sccc1NS(=O)(=O)c1ccc(OC)cc1	0	4	6	3	31*	-35	-5	-8	-8	-9	5
COc1ccc(OC)c(N=c2oc3cc(O)ccc3cc2C(=O)Nc2nccs2)c1	/	/	24	-92	/	/	/	/	/	/	/
Clc1ccc2[nH]c3c(c2c1)CCc1cn[nH]c1-3	-4	-13	32	-58	46*	41	34*	45*	34*	35*	25*
CCc1noc(C)c1C(=O)Nc1ncc(C)s1	2	-1	4	20	32*	25	-1	3	-1	2	-1
CCOC(=O)C1CCN(C(c2cc3ccc(C)c(C)c3[nH]c2=O)c2nnnn2C(C)(C)CC)CC1 (configuration not stated)	/	/	22	-16	/	/	/	/	/	/	/
Cc1ccc(NC(=O)c2ccccc2NS(=O)(=O)c2ccc(Cl)s2)cc1	8	-3	7	-37	43*	21	-16	-60	-45	-22	-17
CS(=O)(=O)N1CCN(c2ccc(NC(=O)c3ccccc3Cl)cc2)CC1	/	/	11	-47	/	/	/	/	/	/	/
CCn1c(SCC(=O)O)nnc1-c1ccco1	/	/	9	-14	/	/	/	/	/	/	/
COCCn1c(=O)[nH]c2cc(C(=O)N3CCC4(CC3)NC(=O)c3ccccc3O4)ccc21	/	/	/	29	/	/	/	/	/	/	/
Cc1ccc(NC(=O)CN(c2ccc3c(c2)OCO3)S(C)(=O)=O)c(C)c1	/	/	7	-4	/	/	/	/	/	/	/
O=c1[nH]c(/C=C\c2cccnc2)c([N+](=O)[O-])c(=O)[nH]1	/	-12	3	3	37*	26	25	37	39*	27*	31*
Oc1c(C2=NCCNC(C(F)(F)F)=C2)ccc2ccccc12	/	-12	6	-48	31*	35	36*	50*	38*	32*	42*
S=c1nc(Cc2ccc(Cl)cc2)[nH]c2ccccc12	/	4	3	19	-3	0	/	/	/	/	/
CC(C)Cn1c(N)c(C(=O)COC(=O)CC23CC4CC(CC(C4)C2)C3)c(=O)n(C)c1=O	2	-3	35	-6	38*	21	4	-10	-26	-1	2
CCc1ccc(C2C(C#N)=C(N)Oc3n[nH]c(-c4cc(C)sc4C)c32)cc1 (configuration not stated)	/	/	5	-9	/	/	/	/	/	/	/
COC(=O)COc1ccc(S(=O)(=O)N2CCN(c3ccccc3)CC2)cc1	/	-9	13	-84	30*	28	15	16	-4	-4	-1
Cc1ccnn1CCC(=O)N1CCC(c2ccnc3nc(C(F)(F)F)nn23)CC1	/	/	/	0	/	/	/	/	/	/	/
